From ChEMBL document CHEMBL3822384, “2-(3-Methoxyphenyl)quinazoline Derivatives: A New Class of Direct Constitutive Androstane Receptor (CAR) Agonists” (J Med Chem, 2016)

How the values were obtained:
[1] = target: T1, Nuclear receptor subfamily 1 group I member 2 (Homo sapiens, UniProt O75469); assay: Agonist activity at PXR in human primary hepatocytes assessed as upregulation of UGT1A1 mRNA expression at 10 uM after 24 hrs by qRT-PCR method; type: cell-based, Hepatocyte
T1 sequence (O75469 whole entry): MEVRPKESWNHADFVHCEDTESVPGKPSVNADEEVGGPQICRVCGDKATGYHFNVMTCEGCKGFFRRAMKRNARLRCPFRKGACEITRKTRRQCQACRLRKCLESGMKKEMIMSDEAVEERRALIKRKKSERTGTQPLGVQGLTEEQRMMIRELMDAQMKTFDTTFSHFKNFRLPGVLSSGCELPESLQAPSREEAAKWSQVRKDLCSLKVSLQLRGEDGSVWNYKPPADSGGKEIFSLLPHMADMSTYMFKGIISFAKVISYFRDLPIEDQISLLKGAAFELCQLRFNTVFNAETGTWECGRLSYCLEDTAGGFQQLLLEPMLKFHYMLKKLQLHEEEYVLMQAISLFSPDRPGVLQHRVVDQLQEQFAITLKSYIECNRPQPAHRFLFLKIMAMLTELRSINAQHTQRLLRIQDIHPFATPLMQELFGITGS

Cytochrome P450 2C9 = Cytochrome P450 2C9 (Homo sapiens, UniProt P11712); assay: Inhibition of recombinant human CYP2C9 by P450-Glo luminescence assay; type: ADME
Chain of Cytochrome P450 2C9 (P11712 whole entry): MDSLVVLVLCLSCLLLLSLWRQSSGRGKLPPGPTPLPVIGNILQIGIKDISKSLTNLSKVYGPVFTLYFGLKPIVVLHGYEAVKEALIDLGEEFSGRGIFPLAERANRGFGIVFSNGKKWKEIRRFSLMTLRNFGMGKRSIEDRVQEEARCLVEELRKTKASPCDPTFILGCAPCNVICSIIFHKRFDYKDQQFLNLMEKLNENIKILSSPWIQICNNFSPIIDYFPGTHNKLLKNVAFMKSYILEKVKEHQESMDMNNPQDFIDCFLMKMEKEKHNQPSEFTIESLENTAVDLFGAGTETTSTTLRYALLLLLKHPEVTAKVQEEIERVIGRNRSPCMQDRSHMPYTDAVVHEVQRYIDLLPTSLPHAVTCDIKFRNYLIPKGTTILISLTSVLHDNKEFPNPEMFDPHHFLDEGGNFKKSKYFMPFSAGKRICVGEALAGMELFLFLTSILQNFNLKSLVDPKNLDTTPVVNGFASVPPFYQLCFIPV

HepG2 = assay: Cytotoxicity against human HepG2 cells assessed as cell viability after 24 hrs by MTS assay; type: cell-based; details: hepg2, 24 h
PXR (NR1I2) = target: T2, PXR (NR1I2) (Homo sapiens, UniProt O75469); assay: (§1) Agonist activity at PXR expressed in human HepG2 cells after 24 hrs by p3A4-luciferase reporter gene assay; details: human, HepG2 cells expressing PXR
T2 sequence (O75469 whole entry): T1 sequence (O75469 whole entry)

[2] = target: T1, Nuclear receptor subfamily 1 group I member 2; assay: as §1
[3] = target: T3, Nuclear receptor subfamily 1 group I member 3 (Homo sapiens, UniProt Q14994); assay: Agonist activity at human GAL4-fused CAR LBD (108 to 348 residues) expressed in human HepG2 cells assessed as receptor binding to SRC1-VP16 fusion protein at 5 to 20 uM after 24 hrs by luciferase reporter gene assay; type: cell-based; details: hepg2, 24 h
T3 sequence (Q14994 whole entry): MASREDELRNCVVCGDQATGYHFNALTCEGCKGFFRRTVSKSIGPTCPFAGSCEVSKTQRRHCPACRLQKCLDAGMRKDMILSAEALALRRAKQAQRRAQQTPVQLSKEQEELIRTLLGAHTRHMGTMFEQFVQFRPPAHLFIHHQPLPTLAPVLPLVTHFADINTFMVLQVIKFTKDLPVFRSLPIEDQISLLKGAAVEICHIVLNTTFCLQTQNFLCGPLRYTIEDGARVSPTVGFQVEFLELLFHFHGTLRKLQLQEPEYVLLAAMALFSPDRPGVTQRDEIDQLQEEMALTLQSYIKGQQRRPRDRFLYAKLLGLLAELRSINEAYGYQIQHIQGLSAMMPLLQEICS

[4] = target: T3, Nuclear receptor subfamily 1 group I member 3; assay: Agonist activity at CAR expressed in human HepG2 cells after 24 hrs by CYP3A4-luciferase reporter gene assay; type: cell-based; details: hepg2, 24 h
Outline: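 HepG2 cells co-transfected with CYP3A4-luc, wild-type CAR vector and pRL-TK; 24 h stabilization, then compound or DMSO (0.1%, v/v) for 24 h, with parallel androstenol (5 µM) treatment to suppress basal activity. Dual firefly/Renilla luciferase read; fold induction over vehicle (set to 1), means of three independent experiments.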

[5] = target: T1, Nuclear receptor subfamily 1 group I member 2; assay: Agonist activity at PXR in human primary hepatocytes assessed as upregulation of MDR/ABCB1 mRNA expression at 10 uM after 24 hrs by qRT-PCR method; type: cell-based, Hepatocyte
[6] = target: T3, Nuclear receptor subfamily 1 group I member 3; assay: Agonist activity at CAR expressed in human HepG2 cells at 1 to 20 uM after 48 hrs by p(ER6)3-luciferase reporter gene assay; type: cell-based; details: hepg2, 48 h
Outline: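 HepG2 cells transiently co-transfected with p(ER6)3-luc reporter, wild-type CAR expression vector and pRL-TK normalization plasmid; after 24 h stabilization, treated with compounds or vehicle (DMSO 0.1%, v/v) for 48 h. Firefly and Renilla luciferase read; fold change versus vehicle (set to 1), means ± SD of triplicates from a representative experiment.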

[7] = target: T3, Nuclear receptor subfamily 1 group I member 3; assay: Agonist activity at CAR in human primary hepatocytes assessed as upregulation of MDR/ABCB1 mRNA expression at 10 uM after 24 hrs by qRT-PCR method; type: cell-based, Hepatocyte
[8] = target: T4, Aryl hydrocarbon receptor (Homo sapiens, UniProt P35869); assay: Agonist activity at AHR in human HepaRG cells assessed as upregulation of CYP1B1 mRNA expression at 10 uM after 24 hrs by qRT-PCR method; type: cell-based
T4 sequence (P35869 whole entry): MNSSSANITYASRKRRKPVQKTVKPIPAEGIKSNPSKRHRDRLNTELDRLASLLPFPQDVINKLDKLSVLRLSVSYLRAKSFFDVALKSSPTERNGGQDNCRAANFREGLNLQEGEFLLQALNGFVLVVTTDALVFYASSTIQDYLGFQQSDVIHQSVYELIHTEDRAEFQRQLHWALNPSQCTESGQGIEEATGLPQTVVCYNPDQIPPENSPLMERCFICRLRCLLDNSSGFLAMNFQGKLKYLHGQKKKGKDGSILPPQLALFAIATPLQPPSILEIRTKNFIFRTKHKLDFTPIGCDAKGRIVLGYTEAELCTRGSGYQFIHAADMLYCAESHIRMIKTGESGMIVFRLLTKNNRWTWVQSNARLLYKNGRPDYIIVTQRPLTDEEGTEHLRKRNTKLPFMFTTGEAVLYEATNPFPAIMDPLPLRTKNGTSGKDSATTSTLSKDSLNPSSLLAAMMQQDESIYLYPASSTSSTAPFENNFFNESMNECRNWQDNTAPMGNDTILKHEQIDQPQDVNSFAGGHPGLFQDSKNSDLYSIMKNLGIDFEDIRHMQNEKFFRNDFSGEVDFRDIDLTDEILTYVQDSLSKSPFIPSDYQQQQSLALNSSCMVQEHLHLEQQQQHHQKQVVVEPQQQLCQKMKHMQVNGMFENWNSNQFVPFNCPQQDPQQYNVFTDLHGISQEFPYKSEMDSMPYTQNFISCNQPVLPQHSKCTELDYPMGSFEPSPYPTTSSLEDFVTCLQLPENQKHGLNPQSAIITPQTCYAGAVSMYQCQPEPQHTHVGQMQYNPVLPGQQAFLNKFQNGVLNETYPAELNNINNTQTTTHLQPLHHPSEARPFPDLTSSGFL

| Activity [1] | IC50 (Cytochrome P450 2C9) | Emax at 24 h (PXR (NR1I2)) | EC50 [2] | Activity [3] | Activity [4] | Activity [5] | Activity [6] | Activity [7] | Activity [8] | Compound | Activity (HepG2) |
| --- | --- | --- | --- | --- | --- | --- | --- | --- | --- | --- | --- |
| Active | 4.19 µM | > 250% | > 3.5 µM | Active | Dose-dependent effect | Active | Active | Active | Active | COc1cccc(-c2nc(SC)c3ccccc3n2)c1 | Non-toxic |
| Active | 5.03 µM | > 250% | > 3 µM | Active | Dose-dependent effect | Active | Active | Active | Active | COc1cccc(-c2nc(OC)c3ccccc3n2)c1 | Non-toxic |
| Active | 11 µM | 165% | 0.86 µM | Active | Dose-dependent effect | Active | Active | Active | Active | COc1cccc(-c2nc3ccccc3c(=S)[nH]2)c1 | Non-toxic |
